# Results reported in ChEMBL document CHEMBL1123394, “Systematic synthesis and biological evaluation of alpha- and beta-D-xylofuranosyl nucleosides of the five naturally occurring bases in nucleic acids and related analogues” (J Med Chem, 1986).
# Tested on: Vero
# Assay: Concentration required for microscopically detectable alteration of the normal cell morphology in Vero B cells.
# Type: functional
# Conditions: Chlorocebus sabaeus
# In short: (§1)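 Host-cell morphology inspected microscopically for detectable alteration, with compounds in growth medium at up to 200 or 400 μg/mL.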
row,Compound,MCC [µg/mL]
1,Nc1nc(O)c2ncn([C@@H]3O[C@H](CO)[C@H](O)[C@H]3O)c2n1,> 400

# Tested on: not listed separately
# Assay: Concentration required to reduce protein synthesis in primary rabbit kidney cells usingi [3H2-4,5]leucine incorporation
# Type: functional
# Conditions: Oryctolagus cuniculus, read-out: ID50 (the source's name)
# In short: (§2)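 Primary rabbit kidney cells with compounds in growth medium at 100, 10, or 1 μg/mL or less. Cell number and incorporation of [3H-methyl]dThd (DNA), [3H-5]Urd (RNA) or [3H2-4,5]leucine (protein) measured. ID50 taken as the dose giving 50% reduction in cell number or in DNA, RNA or protein synthesis.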
row,Compound,IC50 [µg/mL]
1,Nc1ccn([C@@H]2O[C@H](CO)[C@@H](O)[C@@H]2O)c(=O)n1 [CYTARABINE],> 200
2,Nc1nc(O)c2ncn([C@@H]3O[C@H](CO)[C@H](O)[C@H]3O)c2n1,148

# Tested on: not listed separately
# Assay: Concentration required to reduce RNA synthesis in primary rabbit kidney cells using [3H-5]-Urd incorporation
# Type: functional
# Conditions: Oryctolagus cuniculus, read-out: ID50 (the source's name)
# In short: as §2
row,Compound,IC50 [µg/mL]
1,Nc1ccn([C@@H]2O[C@H](CO)[C@@H](O)[C@@H]2O)c(=O)n1 [CYTARABINE],0.03
2,Nc1nc(O)c2ncn([C@@H]3O[C@H](CO)[C@H](O)[C@H]3O)c2n1,61

# Tested on: Mus musculus
# Assay: Toxicity of compound against mice was determined at a concentration of 100 mg/kg
# Type: organism-based
# Design: dose 100 mg/kg
# Conditions: in vivo
# In short: (§3)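 Swiss mice (20-24 g) received a single intraperitoneal dose of 100-2,000 mg/kg. Compound was suspended in distilled water containing 0.2 g Tween 80 and 0.2 g (carboxymethyl)cellulose per 100 mL. Mice were followed for 14 days for acute toxicity.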
row,Compound,No. of dead mice
1,Nc1nc2c(ncn2COCCO)c(=O)[nH]1 [ACYCLOVIR],0
2,Nc1nc2c(ncn2[C@@H]2O[C@H](CO)[C@H](O)[C@H]2O)c(=O)[nH]1,2

# Tested on: Vero
# Assay: Antiviral activity was measured against Parainfluenza virus-3 in african green monkey kidney (Vero B) cells.
# Type: functional
# Conditions: Chlorocebus sabaeus
# In short: (§4)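 Inhibition of virus-induced cytopathogenicity scored in cell culture monolayers. Test compounds dissolved in growth medium at 100, 10, or 1 μg/mL or less.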
row,Compound,MCC [µg/mL]
1,Nc1nc(O)c2ncn([C@@H]3O[C@H](CO)[C@H](O)[C@H]3O)c2n1,> 400

# Tested on: WI-38
# Assay: Concentration required for microscopically detectable alteration of the normal cell morphology in Wi-38 cells.
# Type: functional
# Conditions: Homo sapiens
# In short: as §1
row,Compound,MCC [µg/mL]
1,Nc1nc(O)c2ncn([C@@H]3O[C@H](CO)[C@H](O)[C@H]3O)c2n1,> 400

# Tested on: not listed separately
# Assay: Number of living cells on the proliferation of mouse myeloma cells SP2 was measured at concentration 100 ug/mL at 96 h.
# Type: functional
# Conditions: not given
# In short: (§5)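 Mouse myeloma SP2 cells seeded at 123 × 10^3 cells and exposed to compound at 1, 10 or 100 μg/mL in growth medium. Living cells counted at 0, 48 and 96 h alongside untreated controls.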
row,Compound,No. of living cells
1,Nc1nc(O)c2ncn([C@@H]3O[C@H](CO)[C@H](O)[C@H]3O)c2n1,0

# Tested on: Mus musculus
# Assay: Toxicity of compound against mice was determined at a concentration of 2000 mg/kg
# Type: organism-based
# Design: dose 2000 mg/kg
# Conditions: in vivo
# In short: as §3
row,Compound,No. of dead mice
1,Nc1nc2c(ncn2COCCO)c(=O)[nH]1 [ACYCLOVIR],7

# Tested on: WI-38
# Assay: Antiviral activity was measured against Rhino virus-9 in human diploid (WI-38) cells.
# Type: functional
# Conditions: not given
# In short: as §4
row,Compound,MCC [µg/mL]
1,Nc1nc(O)c2ncn([C@@H]3O[C@H](CO)[C@H](O)[C@H]3O)c2n1,> 400

# Tested on: not listed separately
# Assay: dose required to reduce primary rabbit kidney cell growth
# Type: functional
# Conditions: Oryctolagus cuniculus, read-out: ID50 (the source's name)
# In short: as §2
row,Compound,IC50 [µg/mL]
1,Nc1nc(O)c2ncn([C@@H]3O[C@H](CO)[C@H](O)[C@H]3O)c2n1,62

# Tested on: not listed separately
# Assay: Number of living cells on the proliferation of mouse myeloma cells SP2 was measured at concentration 100 ug/mL at 0h.
# Type: functional
# Conditions: not given
# In short: as §5
row,Compound,No. of living cells
1,Nc1nc(O)c2ncn([C@@H]3O[C@H](CO)[C@H](O)[C@H]3O)c2n1,0.123

# Tested on: not listed separately
# Assay: Antiviral activity was measured against Herpes simplex virus (HSV-1 KOS) in rabbit kidney cells.
# Type: functional
# Conditions: Oryctolagus cuniculus
# In short: (§6)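 Inhibition of virus-induced cytopathogenicity in cell culture. Compounds were dissolved in growth medium at 100, 10 or 1 μg/mL or less.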
row,Compound,MCC [µg/mL]
1,Nc1nc(O)c2ncn([C@@H]3O[C@H](CO)[C@H](O)[C@H]3O)c2n1,70

# Tested on: Mus musculus
# Assay: Toxicity of compound against mice was determined at a concentration of 750 mg/kg
# Type: organism-based
# Design: dose 750 mg/kg
# Conditions: in vivo
# In short: as §3
row,Compound,No. of dead mice
1,Nc1nc2c(ncn2COCCO)c(=O)[nH]1 [ACYCLOVIR],1
2,Nc1nc2c(ncn2[C@@H]2O[C@H](CO)[C@H](O)[C@H]2O)c(=O)[nH]1,8

# Tested on: Vero
# Assay: Antiviral activity was measured against Reo virus-1 in african green monkey kidney (Vero B) cells.
# Type: functional
# Conditions: Chlorocebus sabaeus
# In short: as §4
row,Compound,MCC [µg/mL]
1,Nc1nc(O)c2ncn([C@@H]3O[C@H](CO)[C@H](O)[C@H]3O)c2n1,> 400

# Tested on: not listed separately
# Assay: Antiviral activity was measured against Herpes simplex virus (HSV-2 G) in rabbit kidney cells.
# Type: functional
# Conditions: Oryctolagus cuniculus
# In short: as §4
row,Compound,MCC [µg/mL]
1,Nc1nc(O)c2ncn([C@@H]3O[C@H](CO)[C@H](O)[C@H]3O)c2n1,70

# Tested on: not listed separately
# Assay: Concentration required for microscopically detectable alteration of the normal cell morphology in PRK cells.
# Type: functional
# Conditions: Oryctolagus cuniculus
# In short: as §1
row,Compound,MCC [µg/mL]
1,Nc1nc(O)c2ncn([C@@H]3O[C@H](CO)[C@H](O)[C@H]3O)c2n1,> 200

# Tested on: WI-38
# Assay: Antiviral activity was measured against Rhino virus-1A in human diploid (WI-38) cells.
# Type: functional
# Conditions: not given
# In short: as §4
row,Compound,MCC [µg/mL]
1,Nc1nc(O)c2ncn([C@@H]3O[C@H](CO)[C@H](O)[C@H]3O)c2n1,> 400

# Tested on: not listed separately
# Assay: Number of living cells on the proliferation of mouse myeloma cells SP2 was measured at concentration 100 ug/mL at 48 hr.
# Type: functional
# Conditions: not given
# In short: as §5
row,Compound,No. of living cells
1,Nc1nc(O)c2ncn([C@@H]3O[C@H](CO)[C@H](O)[C@H]3O)c2n1,0.024

# Tested on: Vero
# Assay: Antiviral activity was measured against forest virus in african green monkey kidney (Vero B) cells.
# Type: functional
# Conditions: Chlorocebus sabaeus
# In short: as §4
row,Compound,MCC [µg/mL]
1,Nc1nc(O)c2ncn([C@@H]3O[C@H](CO)[C@H](O)[C@H]3O)c2n1,> 400

# Species: Mus musculus
# Assay: Efficacy expressed as number of surviving mice infected with herpetic encephalitis at dose of 75 mg.kg
# Type: functional
# Conditions: not given
# In short: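 Young mice (10 g) were inoculated intracerebrally with 0.03 mL of herpes simplex virus suspension containing ca. 4 CCID50. Compound was given at 75 or 150 mg/kg per day as two daily intraperitoneal injections for 4 days. Read-out was the number of surviving mice.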
row,Compound,Efficacy [mg/kg]
1,Nc1nc(O)c2ncn([C@@H]3O[C@H](CO)[C@H](O)[C@H]3O)c2n1,3

# Tested on: not listed separately
# Assay: Antiviral activity was measured against Vesicular stomatitis virus in rabbit kidney cells.
# Type: functional
# Conditions: Oryctolagus cuniculus
# In short: as §6
row,Compound,MCC [µg/mL]
1,Nc1nc(O)c2ncn([C@@H]3O[C@H](CO)[C@H](O)[C@H]3O)c2n1,> 200

# Tested on: Mus musculus
# Assay: Toxicity of compound against mice was determined at a concentration of 1200 mg/kg
# Type: organism-based
# Design: dose 1200 mg/kg
# Conditions: in vivo
# In short: as §3
row,Compound,No. of dead mice
1,Nc1nc2c(ncn2COCCO)c(=O)[nH]1 [ACYCLOVIR],7

# Tested on: HeLa
# Assay: Concentration required for microscopically detectable alteration of the normal cell morphology in HeLa cells.
# Type: functional
# Conditions: Homo sapiens
# In short: as §1
row,Compound,MCC [µg/mL]
1,Nc1nc(O)c2ncn([C@@H]3O[C@H](CO)[C@H](O)[C@H]3O)c2n1,400

# Tested on: Mus musculus
# Assay: Efficacy expressed as number of surviving mice infected with herpetic encephalitis at dose of 150 mg/kg; T is Toxic
# Type: functional, organism-based
# Design: dose 150 mg/kg
# Conditions: not given
row,Compound,Efficacy
1,Nc1nc(O)c2ncn([C@@H]3O[C@H](CO)[C@H](O)[C@H]3O)c2n1,Toxic

# Tested on: not listed separately
# Assay: Dose required to reduce primary rabbit kidney cell growth
# Type: functional
# Conditions: Oryctolagus cuniculus, read-out: ID50 (the source's name)
# In short: as §2
row,Compound,IC50 [µg/mL]
1,Nc1ccn([C@@H]2O[C@H](CO)[C@@H](O)[C@@H]2O)c(=O)n1 [CYTARABINE],0.04

# Tested on: Vero
# Assay: Antiviral activity was measured against Sindbis virus in african green monkey kidney (Vero B) cells.
# Type: functional
# Conditions: Chlorocebus sabaeus
# In short: as §4
row,Compound,MCC [µg/mL]
1,Nc1nc(O)c2ncn([C@@H]3O[C@H](CO)[C@H](O)[C@H]3O)c2n1,> 400

# Tested on: Vero
# Assay: Antiviral activity was measured against Coxsackie virus B4 in african green monkey kidney (Vero B) cells.
# Type: functional
# Conditions: Chlorocebus sabaeus
# In short: as §4
row,Compound,MCC [µg/mL]
1,Nc1nc(O)c2ncn([C@@H]3O[C@H](CO)[C@H](O)[C@H]3O)c2n1,> 400

# Tested on: not listed separately
# Assay: Antiviral activity was measured against Vaccinia virus in rabbit kidney cells.
# Type: functional
# Conditions: Oryctolagus cuniculus
# In short: as §6
row,Compound,MCC [µg/mL]
1,Nc1nc(O)c2ncn([C@@H]3O[C@H](CO)[C@H](O)[C@H]3O)c2n1,10

# Tested on: Mus musculus
# Assay: Toxicity of compound against mice was determined at a concentration of 250 mg/kg
# Type: organism-based
# Design: dose 250 mg/kg
# Conditions: in vivo
# In short: as §3
row,Compound,No. of dead mice
1,Nc1nc2c(ncn2COCCO)c(=O)[nH]1 [ACYCLOVIR],0
2,Nc1nc2c(ncn2[C@@H]2O[C@H](CO)[C@H](O)[C@H]2O)c(=O)[nH]1,5

# Tested on: Mus musculus
# Assay: Efficacy expressed as number of surviving mice infected with herpetic encephalitis at dose of 0 mg/kg
# Type: functional
# Conditions: not given
row,Compound,Efficacy [mg/kg]
1,Nc1nc2c(ncn2COCCO)c(=O)[nH]1 [ACYCLOVIR],0
2,Nc1nc(O)c2ncn([C@@H]3O[C@H](CO)[C@H](O)[C@H]3O)c2n1,0

# Tested on: not listed separately
# Assay: Concentration required to reduce DNA synthesis in primary rabbit kidney cells using [3H-Methyl]-dThd incorporation
# Type: functional
# Conditions: Oryctolagus cuniculus, read-out: ID50 (the source's name)
# In short: as §2
row,Compound,IC50 [µg/mL]
1,Nc1ccn([C@@H]2O[C@H](CO)[C@@H](O)[C@@H]2O)c(=O)n1 [CYTARABINE],0.05
2,Nc1nc(O)c2ncn([C@@H]3O[C@H](CO)[C@H](O)[C@H]3O)c2n1,71

# Tested on: HeLa
# Assay: Antiviral activity was measured against Coxsackie virus B4 in HeLa cells.
# Type: functional
# Conditions: Homo sapiens
# In short: as §6
row,Compound,MCC [µg/mL]
1,Nc1nc(O)c2ncn([C@@H]3O[C@H](CO)[C@H](O)[C@H]3O)c2n1,> 200
